NR2E3 ag-1 – agonists of human nuclear receptor NR2E3; Q9Y5X4; inhibition of corepressor binding, % at 4.78 µM; hit rate 0.12% among 320,000; GST-NR2E3/biotin-RetCOR TR-FRET, 1536-well;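 active means percent inhibition above the cutoff of mean plus 3 SD of all tested compounds, set per screening campaign, cut at about 20% in these data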;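 further: 0% = DMSO wells and 100% = biotin wells as full block of FRET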
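Material: NR2E3–RetCOR corepressor complex | Quantity: 1.35 nM GST-tagged NR2E3 final | Schedule: 5 h at 4 °C | Replication: Singlicate compound wells | Reagent: RetCOR corepressor, biotinylated, 7 nM | Controls: Biotin wells as high control, 0.6% DMSO wells as low control | Signal: TR-FRET, Eu(K)-anti-GST donor, streptavidin-D2 acceptor, ex 340, em 617/671 nm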
NR2E3 ag-2 – human photoreceptor-specific nuclear receptor agonism | Q9Y5X4 | CHO-S Gal4-NCOR/VP16-NR2E3 two-hybrid, luciferase | inhibition of corepressor binding, % at 3.98 µM | hit rate 0.35% among 360,000 | AID 602229;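 active means inhibition above the mean of all tested compounds plus 3 SD, cut at about 70% in these data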;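 further: 0% = DMSO with NR2E3 transfected cells and 100% = cells lacking NR2E3 construct; higher means lower luciferase signal from less NR2E3 corepressor binding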
NR1D1 modulator – Rev-erb alpha (human) modulation | hit rate 0.79% among 370,000 | activity, % at 10 µM | Rev-erbα–FITC-DNA binding, fluorescence polarization, 90 min | P20393;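 active means activity above about 14%, limit read from the data; passing the limit was not always enough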;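 further: 0% = DMSO wells with 35 nM protein and 100% = DMSO wells with 750 nM protein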
Target sequence (P20393 whole entry, looked up): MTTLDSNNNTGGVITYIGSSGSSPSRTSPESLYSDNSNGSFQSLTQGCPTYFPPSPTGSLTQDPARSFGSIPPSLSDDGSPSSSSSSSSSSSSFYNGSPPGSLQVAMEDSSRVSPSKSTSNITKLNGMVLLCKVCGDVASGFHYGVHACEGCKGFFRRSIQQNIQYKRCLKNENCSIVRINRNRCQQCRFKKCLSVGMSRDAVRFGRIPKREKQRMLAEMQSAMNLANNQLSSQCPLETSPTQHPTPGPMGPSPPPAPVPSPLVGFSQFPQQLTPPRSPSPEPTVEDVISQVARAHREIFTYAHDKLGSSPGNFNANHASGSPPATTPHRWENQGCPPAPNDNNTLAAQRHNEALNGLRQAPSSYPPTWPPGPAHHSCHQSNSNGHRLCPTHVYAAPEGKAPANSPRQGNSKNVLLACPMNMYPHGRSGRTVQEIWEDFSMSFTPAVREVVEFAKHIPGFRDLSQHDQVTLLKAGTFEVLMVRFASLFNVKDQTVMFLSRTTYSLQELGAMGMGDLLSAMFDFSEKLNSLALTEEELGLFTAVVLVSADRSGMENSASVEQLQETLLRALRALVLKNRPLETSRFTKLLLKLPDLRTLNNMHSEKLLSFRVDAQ
PG9 Ab binder – binds the HIV-1 gp120 antibody PG9; hit rate 0.43% among 360,000; inhibition, % at 6.7 µM; TR-FRET gp120-PG9 antibody binding; in the data active means inhibition above about 8.5%
rCAG RNA binder – r(CAG) repeat RNA binding. TO-PRO-1 dye displacement fluorescence. hit rate 1.3% among 370,000. inhibition, % at 3 µM;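 active means inhibition above the plate cutoff, the mean of all test compounds on that plate plus 3 SD, cut at about 35% in these data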;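 further: 0% = DMSO alone and 100% = 100 µM mitoxantrone as full dye displacement; higher means more dye released from RNA so lower well fluorescence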
rCAG bind conf – r(CAG) RNA repeat binding, confirmation; hit rate 70% among 4,300; shares compounds with rCAG RNA binder; inhibition, % at 3 µM; TO-PRO-1 dye displacement fluorescence;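 active means inhibition above a per-plate cutoff, the mean inhibition of sample wells plus 3 SD, cut at about 35% in these data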;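 further: loss of TO-PRO-1 fluorescence as compound displaces dye from 1x1 AA loop RNA; 0% = DMSO only wells and 100% = 100 µM mitoxantrone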
dCAG dye counter – DNA CAG dye complex inhibition counter-screen; shares compounds with rCAG RNA binder; d(CAG) DNA oligo TO-PRO-1 dye displacement, fluorescence; inhibition, % at 3 µM; hit rate 94% among 4,300;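 active means inhibition above its plate's cutoff, the mean test-well inhibition plus 3 SD, cut at about 4.8% in these data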;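 further: 0% = DNA dye mix with DMSO and 100% = 100 µM mitoxantrone; hits displace the dye from DNA and so lower well fluorescence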
Numbers without * were called inactive; x = no result given. Shown are actives, neighbours in structure and some others; about 2.6% of the full set was active somewhere.

SMILES | NR2E3 ag-1 | NR2E3 ag-2 | NR1D1 modulator | PG9 Ab binder | rCAG RNA binder | rCAG bind conf | dCAG dye counter
NN=C1c2ccccc2C(=O)C1C(=O)C(c1ccccc1)c1ccccc1 (stereo not given) | x | -14 | 0 | -3 | 45* | 44* | 28*
C=CCN1C(=O)c2[nH]nc(-c3ccccc3)c2C1c1ccc(C)cc1 (stereo not given) | x | x | -2 | -1 | 0 | x | x
O=C(O)c1cccc(NC(=O)c2cn(-c3ccccc3)nc2-c2ccncc2)c1 | -3 | 10 | -6 | -2 | 14 | x | x
N#C/C(=C/c1ccccc1OCc1ccc(F)cc1)c1ccc(C(=O)O)cc1 | 3 | -18 | 0 | 0 | 32 | x | x
O=C(Nc1ccccc1C(=O)O)c1cc(S(=O)(=O)Nc2cccc(F)c2)ccc1Cl | 7 | -35 | 0 | 0 | 45* | 30 | 9.3*
CCOc1cccc(/C=C2\NC(=S)N(c3ccccc3)C2=O)c1O | -1 | -111 | 6 | -6 | 38* | 21 | 6.2*
COc1ccc(C(=O)/C=C/c2ccc(O)cc2)c(O)c1C/C=C(\C)CCC=C(C)C | x | -14 | -9 | 0 | 69* | 65* | 28*
CC(C)(c1ccccc1)c1ccc(OCc2ccc(C(=O)O)o2)cc1 | x | -116 | 3 | 0 | 39* | 34 | 4
COc1ccc(-c2nc3ccc(C4=NNC(=O)CC4C)cc3[nH]2)cc1 (stereo not given) | x | x | 5 | x | x | x | x
COc1cc(N2CCC(O)CC2)ccc1Nc1cc(Nc2ccccc2S(=O)(=O)C(C)C)c2cc[nH]c2n1 | x | x | 7 | -4 | 22 | x | x
CCOC(=O)c1sc(N2C(=O)C(O)=C(C(=O)c3ccco3)C2c2cccc([N+](=O)[O-])c2)nc1C (stereo not given) | 2 | -6 | 3 | -1 | 70* | 82* | 50*
CCOC(=O)C1=C(C)N=c2s/c(=C\c3ccc(OCC(=O)O)cc3)c(=O)n2C1c1ccc(OC(C)C)cc1 (stereo not given) | -3 | -6 | 0 | -2 | 64* | 85* | 55*
CCOc1ccc(NS(=O)(=O)c2ccc3c(c2)N(C(C)=O)CC3)cc1 | 0 | 15 | -1 | 0 | 1 | x | x
COc1ccc(NS(=O)(=O)c2ccc(Oc3cccc(C(=O)O)c3)cc2)cc1 | 0 | -40 | -7 | 0 | 10 | x | x
CC(CN1CCC(n2nccc2NC(=O)CCCc2ccccc2)CC1)c1ccccc1 (stereo not given) | x | -17 | 5 | -2 | -11 | x | x
O=C(CN1C(=O)S/C(=C/C=C/c2ccccc2)C1=O)Nc1ccc(C(=O)O)cc1 | 4 | -46 | -3 | -3 | 65* | 45* | 15*
Cc1ccc(NC(=S)NNC(=O)c2ccc(N3CCOCC3)c([N+](=O)[O-])c2)cc1Cl | -3 | -8 | -2 | 0 | 80* | 84* | 46*
CCOC(=O)c1sc(NS(=O)(=O)c2cc(C)ccc2C)nc1C | 2 | 5 | -1 | -1 | 44* | 32 | 7.7*
CC(C)c1c(C(=O)Nc2ccccc2)c(-c2ccccc2)c(-c2ccc(F)cc2)n1CC[C@@H](O)C[C@@H](O)CC(=O)O | x | x | 1 | 0 | 37* | 36* | 9.9*
CC1(C(=O)NS(=O)(=O)c2cccc(F)c2)CCN1C(=O)C1(c2ccc(Cl)cc2)CCC1 (stereo not given) | x | -1 | -8 | -1 | 42* | 31 | 6.7*
Cc1cc(=O)nc2c3ccccc3n(C(C)C(=O)NCCC(C)C)n12 (stereo not given) | 3 | 12 | -1 | -3 | -7 | x | x
O=C(CCCN1C(=O)/C(=C\c2ccccc2)SC1=S)Nc1ccc(C(=O)O)cc1 | 2 | 2 | -5 | -2 | 3 | x | x
O=C(O)c1ccc(N2C(=O)CC(SC(=NCc3ccc4c(c3)OCO4)Nc3ccccc3)C2=O)cc1 (stereo not given) | -1 | -20 | 0 | 1 | 69* | 62* | 23*
